Laboratory results taken from ChEMBL document CHEMBL5321217, “Identification of pyrrolo[3',4':3,4]cyclohepta[1,2-d][1,2]oxazoles as promising new candidates for the treatment of lymphomas” (Eur J Med Chem, 2023).
Activity calls are given as the source filed them. The calls are words filed in the database; no cut-off is given here.

Legend:
[1] = test system: NCI-H322M; test: Antiproliferative activity against human NCI-H322M cells assessed as growth inhibition incubated for 72 hrs by MTT assay; format: functional
[2] = test system: RPMI-8226; test: Antiproliferative activity against human RPMI-8226 cells assessed as growth inhibition incubated for 72 hrs by MTT assay; format: functional
[3] = test system: EKVX; test: Antiproliferative activity against human EKVX cells assessed as growth inhibition incubated for 72 hrs by MTT assay; format: functional
[4] = test system: COLO 205; test: Antiproliferative activity against human COLO 205 cells assessed as growth inhibition incubated for 72 hrs by MTT assay; format: functional
[5] = test system: HCC 2998; test: Antiproliferative activity against human HCC 2998 cells assessed as growth inhibition incubated for 72 hrs by MTT assay; format: functional
[6] = test system: HCT-15; test: Antiproliferative activity against human HCT-15 cells assessed as growth inhibition incubated for 72 hrs by MTT assay; format: functional
[7] = test system: HT-29; test: Antiproliferative activity against human HT-29 cells assessed as growth inhibition incubated for 72 hrs by MTT assay; format: functional
[8] = test system: SF-539; test: Antiproliferative activity against human SF-539 cells assessed as growth inhibition incubated for 72 hrs by MTT assay; format: functional
[9] = test system: LOX IMVI; test: Antiproliferative activity against human LOX IMVI cells assessed as growth inhibition incubated for 72 hrs by MTT assay; format: functional
[10] = test system: M14; test: Antiproliferative activity against human M14 cells assessed as growth inhibition incubated for 72 hrs by MTT assay; format: functional
[11] = test system: MDA-MB-435; test: Antiproliferative activity against human MDA-MB-435 cells assessed as growth inhibition incubated for 72 hrs by MTT assay; format: functional
[12] = test system: UACC-62; test: Antiproliferative activity against human UACC-62 cells assessed as growth inhibition incubated for 72 hrs by assay; format: functional
[13] = test system: IGROV-1; test: Antiproliferative activity against human IGROV-1 cells assessed as growth inhibition incubated for 72 hrs by MTT assay; format: functional
[14] = test system: OVCAR-5; test: Antiproliferative activity against human OVCAR-5 cells assessed as growth inhibition incubated for 72 hrs by MTT assay; format: functional
[15] = test system: OVCAR-8; test: Antiproliferative activity against human OVCAR-8 cells assessed as growth inhibition incubated for 72 hrs by MTT assay; format: functional
[16] = test system: SK-OV-3; test: Antiproliferative activity against human SK-OV-3 cells assessed as growth inhibition incubated for 72 hrs by MTT assay; format: functional
[17] = test system: 786-0; test: Antiproliferative activity against human 786-0 cells assessed as growth inhibition incubated for 72 hrs by MTT assay; format: functional
[18] = test system: ACHN; test: Antiproliferative activity against human ACHN cells assessed as growth inhibition incubated for 72 hrs by MTT assay; format: functional
[19] = test system: RXF 393; test: Antiproliferative activity against human RXF 393 cells assessed as growth inhibition incubated for 72 hrs by MTT assay; format: functional
[20] = test system: SN12C; test: Antiproliferative activity against human SN12C cells assessed as growth inhibition incubated for 72 hrs by MTT assay; format: functional
[21] = test system: BT-549; test: Antiproliferative activity against human BT-549 cells assessed as growth inhibition incubated for 72 hrs by MTT assay; format: functional
[22] = test system: T47D; test: Antiproliferative activity against human T47D cells assessed as growth inhibition incubated for 72 hrs by MTT assay; format: functional
[23] = test system: MDA-MB-468; test: Antiproliferative activity against human MDA-MB-468 cells assessed as growth inhibition incubated for 72 hrs by MTT assay; format: functional
[24] = test system: VL51; test: Antiproliferative activity against human VL51 cells assessed as cell growth inhibition measured after 72 hrs by MTT assay; format: functional, cell-based; conditions: VL51, 72 h
Method in brief: (§1)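 Lymphoma cells grown in RPMI-1640 with 20% FBS, seeded at 5,000–10,000 cells/well by doubling time. Doses 0–10 μM, 1:2 serial dilution, DMSO ≤0.1%, 72 h at 37 °C, 5% CO2. MTT (5 mg/mL stock) added for 4 h, SDS lysis, A570 read against medium-only blanks. IC50 from triplicate assays.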

[25] = test system: SU-DHL10; test: Antiproliferative activity against human SU-DHL-10 cells assessed as cell growth inhibition measured after 72 hrs by MTT assay; format: functional, cell-based; conditions: SU-DHL10, 72 h; method in brief: as §1
[26] = test system: A549; test: Induction of cell cycle arrest in human A549 cells assessed as reduction in accumulation of cells at S phase at 1 uM incubated for 24 hrs by PI staining based flow cytometry analysis; format: functional
Method in brief: (§2)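 Seeding in 6-well plates, 2 mL medium: A549 5×10^4, CCRF-CEM 2.5×10^5, VL51 2.0×10^5. 24 h treatment, A549 detached with trypsin-EDTA. Cells fixed in 70% ice-cold ethanol, PI-labelled, analysed by flow cytometry. Mean of two independent experiments.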

[27] = test system: VL51; test: Induction of cell cycle arrest in human VL51 cells assessed as accumulation of cells at M phase by measuring p-Histone H3 positive cells incubated for 24 hrs by PI staining based flow cytometry analysis; format: functional; conditions: dose 0.5-1 µM
[28] = test system: A549; test: Induction of apoptosis in human A549 cells assessed as increase in apoptotic cells incubated for 48 hrs by annexin V-FITC and PI staining based flow cytometric analysis; format: functional, cell-based; conditions: dose 1-5 µM
Method in brief: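 Cells exposed to several concentrations for 48 h, then stained with annexin V-FITC and PI and read by flow cytometry (FL1/FL3). Apoptotic cells = annexin V-positive plus annexin V/PI double-positive. Mean of three independent experiments.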

[29] = test system: A549; test: Induction of cell cycle arrest in human A549 cells assessed as accumulation of cells at G2/M phase at 1 uM incubated for 24 hrs by PI staining based flow cytometry analysis; format: functional; method in brief: as §2
[30] = test system: VL51; test: Induction of cell cycle arrest in human VL51 cells assessed as accumulation of cells at G2/M phase at 1 uM incubated for 24 hrs by PI staining based flow cytometry analysis; format: functional; method in brief: as §2
[31] = test system: CCRF-CEM; test: Induction of cell cycle arrest in human CCRF-CEM cells assessed as accumulation of cells at G2/M phase at 1 uM incubated for 24 hrs by PI staining based flow cytometry analysis; format: functional; method in brief: as §2
[32] = test system: SU-DHL10; test: Antiproliferative activity against human SU-DHL-10 cells assessed as reduction in cell proliferation at 1 uM measured after 72 hrs by MTT assay relative to control; format: functional; set-up: scale not given: the % may be the effect or the level left
Method in brief: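 Single-dose 1 μM screen in lymphoma cells (RPMI-1640, 20% FBS; 5,000–10,000 cells/well), 72 h at 37 °C, 5% CO2, DMSO ≤0.1%. MTT for 4 h, SDS lysis, absorbance at 570 nm. Proliferation expressed as percent of untreated control.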

[33] = Antiproliferative activity against human HBL1 cells assessed as reduction in cell proliferation at 1 uM measured after 72 hrs by MTT assay relative to control; format: functional; set-up: scale not given: the % may be the effect or the level left
Method in brief: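 Single-dose screen at 1 μM for 72 h at 37 °C, 5% CO2 (DMSO ≤0.1%). Cells in RPMI-1640 with 20% FBS, seeded at 5,000–10,000 cells/well. MTT added for 4 h, SDS lysis, A570 read with medium-only blanks. Percent proliferation relative to untreated cells, run in triplicate.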

| SMILES | GI50 [1] [nM] | GI50 [2] [nM] | GI50 [3] [nM] | GI50 [4] [nM] | GI50 [5] [nM] | GI50 [6] [nM] | GI50 [7] [nM] | GI50 [8] [nM] | GI50 [9] [nM] | GI50 [10] [nM] | GI50 [11] [nM] | GI50 [12] [nM] | GI50 [13] [nM] | GI50 [14] [nM] | GI50 [15] [nM] | GI50 [16] [nM] | GI50 [17] [nM] | GI50 [18] [nM] | GI50 [19] [nM] | GI50 [20] [nM] | other results |
| --- | --- | --- | --- | --- | --- | --- | --- | --- | --- | --- | --- | --- | --- | --- | --- | --- | --- | --- | --- | --- | --- |
| COc1ccc(Cn2cc3c(c2-c2cc(OC)c(OC)c(OC)c2)CCCc2cnoc2-3)cc1 | 3280 | 1560 | 3000 | 1450 | 1610 | 480 | 1130 | 700 | 990 | 390 | 230 | 910 | 560 | 3720 | 4300 | 4180 | 670 | 900 | 660 | 4600 | GI50 [21]: 480 nM; GI50 [22]: 1850 nM; GI50 [23]: 560 nM; IC50 [24]: 400 nM; IC50 [25]: 1800 nM; Activity [26]: Active; Activity [27]: Dose-Dependent Effect; Activity [28]: Dose-Dependent Effect; Activity [29]: Active; Activity [30]: Active; Activity [31]: Active; Activity [32]: >50%; Activity [33]: >50% |
| COc1ccc(Cn2cc3c(c2-c2cc(OC)c(OC)c(OC)c2)CCCc2cnoc2-3)cc1N | 840 | 610 | 2670 | 380 | 1660 | 530 | 420 | 400 | 700 | 480 | 240 | 430 | 1560 | 1440 | 1570 | 680 | 520 | 690 | 450 | 840 | GI50 [21]: 250 nM; GI50 [22]: 390 nM; GI50 [23]: 650 nM; IC50 [24]: 100 nM; IC50 [25]: 500 nM; Activity [26]: Active; Activity [27]: Dose-Dependent Effect; Activity [28]: Dose-Dependent Effect; Activity [29]: Active; Activity [30]: Active; Activity [31]: Active; Activity [32]: >50%; Activity [33]: >50% |
